Bioassay records (PubChem BioAssay)
VIM-2 inh: VIM-2 metallo-beta-lactamase inhibitors, primary screen, biochemical, epi-absorbance readout, Pseudomonas aeruginosa enzyme. purified VIM-2, nitrocefin hydrolysis, epi-absorbance fluorescence. inhibition, % at 5.6 µM. 290,000 compounds, 0.89% hits. AID 1527, 2009;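 active = inhibition above the mean of all tested compounds plus 3 SD, cutoff set per screening run, cut at about 7.5% in these data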;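 note: red hydrolysis product quenches plate fluorescence so inhibitors raise well fluorescence; 0% = enzyme with DMSO and 100% = DMSO without enzyme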
dFosB activator: activators of delta FosB homodimer, primary screen, biochemical, fluorescence polarization, TAMRA-CDK5 oligo, single point | Protein FosB (Mus musculus), P13346 | purified delta FosB; percent of positive-control signal above neutral wells | activation, % at 25 µM | 340,000 compounds, 0.99% hits | AID 493131, 2011;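 active = mean activation above about 17%, with every replicate also reaching it, limit read from the data, passing the limit was not always enough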
IMP-1 inhibitor: IMP-1 metallo-beta-lactamase inhibitors, primary screen, biochemical, epi-absorbance readout, Pseudomonas aeruginosa enzyme; inhibition, % at 5.6 µM; 290,000 compounds, 0.45% hits; metallo-beta-lactamase IMP-1 (Pseudomonas aeruginosa); purified IMP-1, nitrocefin hydrolysis, epi-absorbance fluorescence;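 active = inhibition above the mean plus 3 SD of all compounds in the same screening run, cut at about 4.5% in these data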;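 note: 0% = IMP-1 with DMSO and 100% = DMSO wells lacking enzyme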
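Material – recombinant IMP-1 enzyme, purified · Amount – IMP-1 0.2 nM before substrate addition · Medium – HEPES buffer pH 7.1 with ZnSO4 and Brij 35 · Timing – 25 °C, 15 min preincubation, 25 min reaction · Measured by – plate fluorescence quenching by hydrolysis product, ex 480/em 530 nm · Read-out – percent enzyme inhibition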
m5-HT2A agonist: mouse Htr2a agonists via beta-arrestin recruitment, primary screen, cell-based, luminescence; CHO-K1 mHTR2A beta-arrestin complementation; percent of 30 µM serotonin response; activation, % at 7.6 µM; 360,000 compounds, 0.66% hits;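 active = activation above a run cutoff, the mean activation of all tested compounds plus 3 SD, cut at about 14% in these data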;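 note: 0% = plate median of compound wells and 100% = 30 µM serotonin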
Target sequence (P35363 whole entry, looked up): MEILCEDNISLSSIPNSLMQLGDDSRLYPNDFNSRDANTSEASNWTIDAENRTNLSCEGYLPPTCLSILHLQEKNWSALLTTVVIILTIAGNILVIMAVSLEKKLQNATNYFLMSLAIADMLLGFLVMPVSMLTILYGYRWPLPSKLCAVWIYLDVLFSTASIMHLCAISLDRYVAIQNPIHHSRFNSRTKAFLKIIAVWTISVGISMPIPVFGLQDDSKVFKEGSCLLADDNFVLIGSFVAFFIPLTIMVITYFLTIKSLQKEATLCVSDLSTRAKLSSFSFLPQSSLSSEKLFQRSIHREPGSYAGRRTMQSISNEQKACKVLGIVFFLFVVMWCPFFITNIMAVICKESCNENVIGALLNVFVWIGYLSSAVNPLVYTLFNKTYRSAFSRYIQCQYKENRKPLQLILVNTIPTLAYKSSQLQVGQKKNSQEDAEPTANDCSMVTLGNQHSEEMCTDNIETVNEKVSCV
OPRM1 ag: OPRM1 agonists via beta-arrestin recruitment, confirmation, counter-screen for mouse HTR2A agonist project, cell-based, luminescence, single concentration | activation, % at 9.3 µM | shares compounds with m5-HT2A agonist | U2OS OPRM1 beta-arrestin PathHunter; DMSO 0%, DAMGO 9.3 µM 100% | 2,300 compounds, 5.3% hits;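 active = mean activation above the mean of DMSO-only wells plus 3 SD, cut at about 0.5% in these data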
HTR2A ag conf: mouse HTR2A agonists, beta-arrestin recruitment, confirmation, cell-based, luminescence, CHO-K1 PathHunter, triplicate; shares compounds with m5-HT2A agonist; DMSO 0%, 30 µM serotonin 100%; activation, % at 7.6 µM; 2,300 compounds, 19% hits; AID 624381, 2012;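 active = mean activation across triplicates above the hit threshold derived in the original primary screen, cut at about 15% in these data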
* hit, by the source's call; ? = inconclusive; . = not tested or not shown; ! = a repeat was not active. Shown are actives, neighbours in structure and some others; about 2.5% of the full set was active somewhere.

SMILES	VIM-2 inh	dFosB activator	IMP-1 inhibitor	m5-HT2A agonist	OPRM1 ag	HTR2A ag conf
O=C(O)/C=C/C(=O)NCCc1ccccc1	-3	2	-1	3	.	.
N#Cc1cc(Sc2ccccn2)c([N+](=O)[O-])cc1C#N	-3	-9	0	17*	0	-3
COc1ccc2oc(C(=O)OCC(=O)Nc3ccc(OC)c(S(N)(=O)=O)c3)c(C)c2c1	.	-12	.	0	.	.
Cc1cnc(NC(=O)C2(c3ccccc3)CC2)s1	1	3	0	21*	0	-5
CC1CCCCC1NC(=O)CCCCn1c(=O)[nH]c2ccsc2c1=O (stereo not drawn)	-3	-2	-1	3	.	.
O=S(=O)(c1ccccc1)N1CCN(c2cc(-c3ccccc3)nc3ncnn23)CC1	0	7	-3	8	.	.
CC(Oc1ccc(Cl)cc1)C(=O)N(C)CC(=O)Nc1ccc(N2CCOCC2)cc1 (stereo not drawn)	-2	-6	-2	-4	.	.
COc1ccc2nc(NC(=O)c3ccoc3C)sc2c1	0	-3	-5	23*	-1	-5
CCc1nn(CC(=O)NCCCN2CCOCC2)c(=O)c2cc3cc(F)ccc3n12	-3	-1	-2	1	.	.
CCOc1ccc(S(=O)(=O)NCCC(=O)NCc2ccc(OC)c(OC)c2)cc1	.	-8	.	14*	1.5*	8
CNC(=O)C1CCN(S(=O)(=O)c2c(C)noc2/C=C/c2ccc(OC)cc2)CC1	0	6	-2	20*	0	-4
COc1cc(NC(=O)C(C)(C)C)c(C(=O)OCC(=O)Nc2cc(C)on2)cc1OC	.	.	.	3	.	.
CC(C)C[C@H]1CN([C@@H](CC(C)C)CN2CCC[C@@H]2CN2C(=S)NC[C@@H]2Cc2ccc(O)cc2)C(=S)N1CCc1ccccc1	.	.	.	-5	.	.
N#C/C(=C\c1c(F)cccc1Cl)C(=O)NC1CC1	-2	-1	-2	2	.	.
C[C@H](CO)N1C[C@H](C)[C@@H](CN(C)C)Oc2c(NS(=O)(=O)c3cn(C)cn3)cccc2C1=O	.	4	.	4	.	.
O=C(O)C1CCCCC1C(=O)NCCc1ccccc1 (stereo not drawn)	-2	-7	-4	15*	0	3
CCOC(=O)C1(CCCc2ccccc2)CCN(Cc2ccn[nH]2)CC1	-2	-6	-2	15*	-1	-5
Cc1ccc(S(=O)(=O)N(C)c2c(C)ccc(S(N)(=O)=O)c2C)cc1	2	-5	-2	-2	.	.
Cc1cc(C(C)(C)C)c(O)c(C)c1CC1=NCCN1	-1	3	-3	32*	-1	41*
CC(CN1CCCCC1)C(=O)NNC(=O)C12CC3CC(CC(C3)C1)C2 (stereo not drawn)	-2	2	-4	16*	0	-3
CCCN(CCC)CC(=O)NCC1(c2ccccc2)CCOCC1	-4	-12	-3	17*	0.5*	5
CCOC(=O)c1ccc(NC(=O)c2sc3nc(N4CCOCC4)c4c(c3c2N)CCCC4)cc1	-1	-11	0	18*	0	-3
Nc1c(C(=O)CSc2ncccn2)c(=O)[nH]c(=O)n1C1CC1	.	-10	.	-2	.	.
COC1=C/C(=C/c2c(O)c(C#N)c3ccccn23)C=CC1=O	-1	-4	-1	20*	-1	-7
O=C(Nc1ccc(NS(=O)(=O)c2ccccc2)cc1)c1ccccc1	-5	?	-6	-7	.	.
SMILES	VIM-2 inh	dFosB activator	IMP-1 inhibitor	m5-HT2A agonist	OPRM1 ag	HTR2A ag conf
COc1ccc(N2CCN(CCCNC(=O)C3CCC(CNc4nc(=S)[nH]c5ccccc45)CC3)CC2)cc1 (stereo not drawn)	-5	-1	-2	-5	.	.
Cc1cccc(C)c1NC(=O)NN=C1CCCCC1	-1	-9	-2	16*	-1	-3
CC(C)NNC(=O)c1ccncc1	0	5	0	28*	-1	45*
O=C(CCS(=O)(=O)c1ccccc1)NCCS(=O)(=O)c1ccccc1	0	1	-3	0	.	.
COc1ccc(C2/C(=C(\O)c3ccc4c(c3)OCCO4)C(=O)C(=O)N2Cc2cccnc2)cc1OC (stereo not drawn)	0	-2	-2	20*	-1	0
c1ccc(CCNc2ccc3nncn3n2)cc1	-3	-2	-2	16*	0	-6
O=C(CCc1ccccn1)N1CCCC(N2CCN(c3cccc(C(F)(F)F)c3)CC2)C1 (stereo not drawn)	-2	-4	-2	2	.	.
COc1ccccc1Nc1nc(N2CCOCC2)nc(N2CCOCC2)n1	-1	-3	-1	16*!	0	1
C(#Cc1ccccc1)C[N+]1(CC#Cc2ccccc2)CCCC1	-1	-2	-5	-3	.	.
COc1ccc(-c2ccc3oc(-c4ccsc4)cc(=O)c3c2)cn1	.	-10	.	3	.	.
Cc1ccc2[nH]ccc(=O)c2c1	-2	1	-2	-1	.	.
Cc1ccc2nc(-c3ccc(NC(=O)CN4CCN(C(=O)c5ccco5)CC4)cc3)sc2c1	0	-17	-2	15*	0	60*
CC(Sc1ccc(Cl)cc1)C(=O)NCc1ccc2c(c1)OCO2 (stereo not drawn)	-4	-6	-2	22*	-1	2
O=C(NCc1ccc2c(c1)OCO2)C1CCC(CNc2c(N3CCCC3)c(=O)c2=O)CC1 (stereo not drawn)	-2	-2	-1	14*	0	-2
CCCCCCSc1cc(C)nc2ncnn12	.	-9	.	21*	0	4
Cc1ccccc1NC(=O)Cn1c(=O)oc2ccccc21	0	0	-5	5	.	.
COc1ccccc1-c1ccc2c(c1)C(C)(Cc1ccc(Cl)c(Cl)c1)C(=O)N2 (stereo not drawn)	.	.	.	23*	-1	-4
O=C(O)/C=C/C(=O)NCCc1cccc(Cl)c1	-4	-3	-4	26*	0	8
O=C1NC(=O)C(Cc2cccc(Oc3ccccc3)c2)S1 (stereo not drawn)	-1	-1	-3	15*	-1	0
O=C(Nc1ccc2oc(-c3cccnc3)nc2c1)c1ccco1	0	-36	-4	15*	-1	-3
CCN(C[C@H]1N[C@@](C)(C(=O)OC)[C@H]2C(=O)N(C)C(=O)[C@@H]12)S(=O)(=O)c1ccc(-c2ccccc2)cc1	.	-10	.	-2	.	.
